XBP1 UPR activ – activators of adaptive arm of unfolded protein response (XBP1); CHO-XBP1 luciferase reporter, IRE1-XBP1 UPR activation, luminescence; percent of tunicamycin response, DMSO as zero; activation, % at 20 µM; 330,000 tested, 0.33% active; AID 463104;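 active means versus positive control, 20 µM dose yields 30% or more activation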;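 further: 100% = tunicamycin at 10 µg/mL and 0% = DMSO only wells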
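Material: CHO cell line with stable XBP1 luciferase reporter; buffer or medium: F12 medium containing 10% fetal bovine serum; compound: single point, 20 µM final compound, 1% DMSO; incubation: 6 h treatment, 37 °C; measured by: glow luminescence from Steady-Glo reagent; evaluation: activation, % of tunicamycin; control set: tunicamycin high, DMSO low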
CHOP inh – blocks CHOP induction under ER stress. CHO-K1 CHOP-promoter luciferase, tunicamycin-induced, 15-18 h. inhibition, % at 10 µM. 220,000 tested, 3.8% active;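 active means compounds that reduced the stress-induced luciferase reporter signal by more than about 70% of percent inhibition, limit read from the data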;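 further: 0% = tunicamycin plus vehicle and 100% = wells without tunicamycin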
FXN GAA850 act – activators of GAA850 frataxin (FXN) promoter. AID 540364. activation, % at 6 µM. HEK293 lucGAA850 FXN promoter luciferase reporter, 24 h; percent of 10 µM SAHA response. 360,000 tested, 0.56% active;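 active means activation above the average of all compounds screened plus 3 SD, cutoff fixed separately per campaign, cut at about 7.5% in these data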;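 further: 0% = DMSO wells and 100% = 10 µM SAHA wells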
CHOP UPR activ – activators of apoptotic arm of unfolded protein response (CHOP). 330,000 tested, 0.34% active. AID 449763. CHO-CHOP luciferase reporter, UPR activation, luminescence; percent of tunicamycin response over DMSO baseline. activation, % at 10 µM;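 active means at 10 µM dose, activation of 40% or more, normalized to positive control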;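 further: 100% = tunicamycin at 10 µg/mL and 0% = DMSO alone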
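measured by = luciferase luminescence | assay system = CHO-CHOP cells, stable luciferase reporter of PERK-eIF2a-CHOP signalling | amount = 500 reporter cells seeded per well | timing = 6 h compound exposure at 37 °C after overnight seeding | controls = positive tunicamycin 10 µg/mL, negative DMSO alone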
CHOP confirm – confirmation of CHOP induction inhibitors | shares compounds with CHOP inh | CHO-CHOP promoter luciferase reporter, tunicamycin-induced, luminescence | inhibition, % at 10 µM | 2,100 tested, 45% active;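 active means mean of three repeat readings of reporter signal inhibition above a set limit, cut at about 70% in these data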;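 further: 0% = tunicamycin plus vehicle and 100% = wells lacking tunicamycin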
An asterisk follows results filed as active; x = not tested or not shown. The sample as a whole holds a higher share of hits than the screen did.

SMILES	XBP1 UPR activ	CHOP inh	FXN GAA850 act	CHOP UPR activ	CHOP confirm
CN(C)C(=O)Oc1ccc(-c2cn3cc(Cl)ccc3n2)cc1	-3	38	5	-3	x
COc1ccccc1/C=C1\C(=O)NC(=S)N(c2ccccc2)C1=O	-6	x	1	1	x
CCOC(=O)c1c(/N=C/c2c(O)n(-c3cccc(C)c3)c(=O)[nH]c2=O)sc2c1CCCC2	2	98*	0	4	88*
O=C1NC(=S)NC(=O)C1=Cc1cccn1-c1ccc(O)cc1	x	107*	-1	x	-267
CCOC(=O)c1sc(N=Nc2c(O)[nH]c(=O)[nH]c2=O)c(C(=O)OCC)c1C	14	105*	x	3	106*
O=[N+]([O-])c1ccc(O[C@@H]2O[C@H](CO)[C@@H](O)[C@H](O)[C@H]2F)c([N+](=O)[O-])c1	x	19	x	x	x
O=C(NCC1=C(c2cccc3ccccc23)C[C@@H]2CC[C@H]1N2Cc1ccco1)c1cccs1	x	x	-12	x	x
CCOc1ccc(N=Cc2c(O)n(C(C)(C)C)c(=O)[nH]c2=O)cc1	1	99*	-3	-1	127*
C=CCN1C(=O)NC(=O)/C(=C\c2ccc(-c3ccccc3[N+](=O)[O-])o2)C1=O	0	105*	4	0	-36
O=C1NC(=O)N(Cc2ccco2)C(=O)/C1=C/c1ccc(-c2cccc([N+](=O)[O-])c2)o1	12	98*	3	29	-104
C=CCN1CC[C@]23CCCCC2[C@H]1Cc1ccc(O)cc13 (stereo partly drawn)	x	-3	x	x	x
CCOP(=O)(CCP(=O)(OCC)OCC)OCC.C[CH2][Sn]([Cl])([Cl])[CH2]C	x	x	-10	x	x
O=C(COc1ccccc1)Nc1ccc(Cl)cc1C(=O)c1ccccc1	-5	96*	3	1	5
C=C(C=O)CC1CC(O)[C@]2(C)OC3CC4OC5C[C@]6(C)O[C@]7(C)CCC8OC9C[C@]%10(C)OC%11C(C)=CC(=O)OC%11CC%10OC9C[C@@H](C)C8OC7CC6O[C@]5(C)CC5OC5C4OC3CC2O1 (stereo partly drawn)	-8	105*	0	-9	127*
O=c1[nH]c(O)c(C=Nc2ccccc2Sc2ccccc2)c(=O)[nH]1	2	100*	1	0	-34
CC(C)(C)NCC(O)c1ccccc1Cl (stereo not drawn)	x	33	x	x	x
C[C@H]1O[C@H]1P(=O)(O)O	-9	0	1	0	x
NC(N)=N/N=C/c1cn(-c2ccccc2)nc1-c1cccs1	16	106*	2	9	98*
CC(C)n1c(O)c(C2c3cc(Cl)ccc3Oc3[nH]c(=O)n(C(C)C)c(=O)c32)c(=O)[nH]c1=O (stereo not drawn)	x	107*	5	x	62
COc1ccc2c(c1)[C@@]13CCCC[C@H]1[C@@H](C2)NCC3	x	-7	x	x	x
CCN1C(=O)/C(=C/c2ccc(N(CC)CC)cc2OC)C(=O)NC1=S	2	100*	-1	3	-15
O=C(COC(=O)c1ccc(O)cc1)Nc1ccc(Cl)cc1C(=O)c1ccccc1	0	102*	1	-2	41
CCCCCn1c(N)c(C(=O)NCc2cccs2)c2nc3ccccc3nc21	2	68	x	-3	x
NCCCP(=O)(O)O	x	-35	x	x	x
NCC#Cc1ccccc1	x	5	x	x	x
C=C1C(=O)O[C@@H]2C[C@@H](C)[C@@H]3C=CC(=O)[C@@]3(C)[C@@H](O)[C@H]12	-12	107*	-15	-9	119*
Cc1ccc(NC(=O)CN2C(=O)CN=C(c3ccccc3)c3cc(Cl)ccc32)cc1	-2	107*	0	0	34
CC(=O)OC[C@]12CCC(C)=C[C@H]1O[C@@H]1[C@H](O)[C@@H](OC(C)=O)[C@@]2(C)[C@]12CO2	-6	104*	-16	-6	123*
CCCN(CCC)[C@@H]1CCc2c(F)ccc(O)c2C1	x	-15	x	x	x
